Screening results (PubChem BioAssay)
Shown are actives, neighbours in structure and some others; about 2.5% of the full set was active somewhere.
PAD4 FP inh = inhibitors of human PAD4 | inhibition, % at 6.36 µM | AID 485272 | recombinant PAD4, RCA probe fluorescence polarization | Q9UM07 | hit rate 0.41% among 330,000;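 active means percent inhibition above a cutoff equal to the mean of all tested compounds plus 3 SD, cut at about 15% in these data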
PRMT1 inh = blocks human protein arginine methyltransferase 1 | Q99873 | recombinant PRMT1, activity-based probe fluorescence polarization | inhibition, % at 2.79 µM | hit rate 1.3% among 370,000;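 active means inhibition above about 21% made by adding two undisclosed values, limit read from the data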
Target sequence (Q99873 whole entry, looked up): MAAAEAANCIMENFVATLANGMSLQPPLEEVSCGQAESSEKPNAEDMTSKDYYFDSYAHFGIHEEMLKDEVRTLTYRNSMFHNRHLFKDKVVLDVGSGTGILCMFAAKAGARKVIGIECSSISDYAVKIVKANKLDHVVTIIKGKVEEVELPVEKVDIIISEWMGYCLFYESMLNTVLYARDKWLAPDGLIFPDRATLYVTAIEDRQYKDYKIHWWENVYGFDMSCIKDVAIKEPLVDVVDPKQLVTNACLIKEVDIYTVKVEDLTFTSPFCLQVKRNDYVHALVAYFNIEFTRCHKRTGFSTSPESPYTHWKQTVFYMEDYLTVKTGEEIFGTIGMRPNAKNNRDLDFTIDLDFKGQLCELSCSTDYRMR
Fh CTSL1 inh = counter-screen for PFM18AAP inhibitors: inhibitors of F. hepatica cathepsin L1; recombinant F. hepatica cathepsin L1, Z-Leu-Arg-MCA fluorescence; inhibition, % at 5.96 µM; hit rate 0.49% among 300,000; AID 1906;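 active means inhibition above the mean of all tested compounds plus 3 SD, set per screening campaign, cut at about 17% in these data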
TDP2 absorb = TDP2 (human) inhibition, absorbance primary screen; hit rate 0.34% among 370,000; recombinant TDP2, T5PNP hydrolysis, p-nitrophenol absorbance 415 nm; O95551; AID 720702; inhibition, % at 12.8 µM;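 active means inhibition above the mean of all tested compounds plus 3 SD, set per campaign, cut at about 25% in these data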
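Test system: human TDP2 enzyme; Input: 120 nM TDP2 per well; Buffer or medium: Mg2+-containing Tris-HCl buffer, pH 7.5; Reagent: 5 mM T5PNP; Dosing: 12.8 µM single point, 1% DMSO; Incubation: reaction 2 h, 37 °C; Detection: p-Nitrophenol epi absorbance; Read-out: % inhibition relative to enzyme-containing and enzyme-free wells; Replicates: single well per compound.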
GSTO1 counter = GSTO1 inhibition, counter-screen for RBBP9 inhibitors | P78417 | hit rate 1.1% among 300,000 | inhibition, % at 5.96 µM | recombinant GSTO1, activity-based probe fluorescence polarization;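 active means inhibition above the campaign mean inhibition plus 3 SD, cut at about 35% in these data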
Target sequence (P78417 whole entry, looked up): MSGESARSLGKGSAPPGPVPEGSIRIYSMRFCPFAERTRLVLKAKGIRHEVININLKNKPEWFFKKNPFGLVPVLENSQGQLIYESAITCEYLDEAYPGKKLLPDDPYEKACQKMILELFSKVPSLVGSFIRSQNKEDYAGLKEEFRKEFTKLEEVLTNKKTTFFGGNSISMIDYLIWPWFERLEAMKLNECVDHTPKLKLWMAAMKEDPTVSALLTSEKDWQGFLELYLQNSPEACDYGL
TDP2 inh conf = confirmation of human TDP2 inhibitors. shares compounds with TDP2 absorb. recombinant human TDP2, absorbance read-out. inhibition, % at 12.8 µM. hit rate 22% among 1,100; in the data active means inhibition above about 25%
Numbers stand for hits; i = inactive; nt = no result given.

SMILES | PAD4 FP inh | PRMT1 inh | Fh CTSL1 inh | TDP2 absorb | GSTO1 counter | TDP2 inh conf
Brc1cccc(C=Nc2cccc3ncccc23)c1 | i | i | i | i | i | nt
CC(C)c1ccc(NC(=O)NCc2ccccn2)cc1 | i | i | i | 52 | i | i
CC(C)CNC(=O)CSc1nc2scc(-c3ccccc3)c2c(=O)[nH]1 | i | i | i | i | i | nt
CC1(C)CC(=O)C=C(Nc2ccc(O)c(C(=O)O)c2)C1 | i | i | i | 25 | i | i
C[n+]1c(-c2ccccc2)cc2c(=Cc3ccccc3)c3ccccc3n21 | nt | i | nt | 36 | nt | 47
CSc1ccc(CN(C)CC(=O)Nc2c(F)cccc2F)cc1 | i | i | i | 29 | i | i
Nc1c(S(=O)(=O)c2cccs2)c2nc3ccccc3nc2n1Cc1ccccc1 | i | i | i | 44 | i | i
CC(=O)N(/N=C1\Sc2ccccc2C1=O)c1cccc(C)c1 | i | i | 88 | 69 | i | 53
O=c1oc2cc(O)c(Cl)cc2c2ccccc12 | i | i | i | i | i | nt
COc1ccc(CNS(=O)(=O)CC2NCCc3ccccc32)cc1 (centres undefined) | nt | i | nt | i | nt | nt
CN1CCN(S(=O)(=O)c2ccc(NC(=O)c3ccccc3Cl)cc2)CC1 | i | i | i | i | i | nt
S=C(Nc1ccc2nsnc2c1)N1CCCCC1 | i | i | i | 76 | i | 54
COc1ccc(NC(=O)CSc2nnc(-c3cc(C)[nH]n3)n2N)cc1OC | i | i | i | 30 | i | i
Cc1[nH]c2c(ccc3cccnc32)c1C | i | i | i | i | i | nt
COc1ccc(NC(=O)Nc2cc(NC(=O)Nc3ccc(OC)cc3)c(C)nc2C)cc1 | i | i | i | i | i | nt
COc1cc(OC)c(NC(=O)CCNS(=O)(=O)c2ccc3c(c2)CC(C)N3C(C)=O)cc1Cl (centres undefined) | i | i | i | 31 | i | i
O=C(CNCCN1CCOCC1)Nc1ccccc1Sc1ccccc1 | i | i | i | 28 | i | i
CC(Nc1cccc2ccccc12)C(=O)N/N=C/c1ccccn1 (centres undefined) | i | 25 | i | 26 | i | i
CCOC(=O)c1c(C)oc2c1cc(NS(=O)(=O)c1ccc(C(=O)O)cc1)c1ccccc12 | i | i | i | 34 | i | i
CCCCn1c(NC(=O)c2ccccc2)c(C#N)c2nc3ccccc3nc21 | nt | i | nt | 84 | nt | 85
O=C(OCc1cn(Cc2ccc(F)c(F)c2)nn1)N1CCOCC1 | nt | i | nt | i | nt | nt
CN1CCN(CCOCCOc2ccc(Br)cc2Cl)CC1 | i | i | i | 29 | i | i
CCOC(=O)c1c(C)[nH]c(=S)c(C#N)c1-c1ccc(OC)cc1 | i | i | i | i | i | nt
CCOC(=O)[C@]12CCCCC/C=C\1N(CCc1ccc(Cl)cc1)C(=O)[C@H]2CC(=O)NCc1cccc(C(F)(F)F)c1 | nt | i | nt | i | nt | nt
COc1cccc(-c2cccc(NC(=O)C3CCN(Cc4nccs4)CC3)c2)c1 | i | i | i | i | i | nt
SMILES | PAD4 FP inh | PRMT1 inh | Fh CTSL1 inh | TDP2 absorb | GSTO1 counter | TDP2 inh conf
Cc1onc(-c2ccc(Cl)cc2)c1-c1ccn(S(=O)(=O)c2cccc(Cl)c2)n1 | nt | i | nt | i | nt | nt
CCOC(=O)Cn1cc(CN2CCS(=O)(=O)N(Cc3ccc(Cl)cc3)C(C(=O)OC)C2)nn1 (centres undefined) | nt | i | nt | i | nt | nt
C=C1CCC[C@]2(C)C[C@H]3OC(=O)C(CNCCN(CC)CC)[C@H]3CC12 (some centres undefined) | i | i | i | 34 | i | i
CCN1CCN(CCOCCOc2ccccc2)CC1 | i | i | i | 28 | i | i
N#Cc1ccccc1NC(=O)CSc1n[nH]c(-c2ccco2)n1 | i | i | i | 32 | i | i
COc1cc2c(cc1[N+](=O)[O-])-c1ccccc1C2 | nt | i | nt | i | nt | nt
Cc1cccc(C)c1NC(=O)C1CCCN1S(=O)(=O)c1cccc2cccnc12 (centres undefined) | nt | i | nt | i | nt | nt
C[C@H]1[C@@H](OC(=O)Nc2cccc(Cl)c2)CC[C@@]23CCCN2C(=O)CCC[C@@H]13 | nt | i | nt | i | nt | nt
C[C@H]1C2CC(OC(=O)Nc3cccc(C(F)(F)F)c3)C(C2)[C@H]2CCCCN21 (some centres undefined) | nt | i | nt | i | nt | nt
Cc1nnc(N2C(=O)C(O)=C(C(=O)c3ccco3)C2c2ccc(C(C)(C)C)cc2)s1 (centres undefined) | i | i | i | i | i | nt
Cc1cccc(NC(=S)NNC(=O)COc2ccc(Cl)cc2Cl)c1 | i | i | i | i | i | nt
Cc1ccc(NC(=O)C2CCN(S(=O)(=O)c3ccccc3)CC2)cc1 | i | i | i | 30 | i | i
CCOP(=O)(OCC)C(NC(=O)Nc1ccc(Cl)cc1)C(N)=O (centres undefined) | i | i | i | 45 | i | i
Cc1ccc(NC(=O)OCCCN2C(=O)CCC23CCC(C)CC3)cc1C (centres undefined) | nt | i | nt | i | nt | nt
CCCN1CCN(CCCNC(=O)Cn2nc(C)n3c(cc4cc(OC)ccc43)c2=O)CC1 | i | i | i | 27 | i | i
Cc1ccc(NC2=C(NC(=O)c3ccccc3)C(=O)c3ccccc3C2=O)cc1Cl | i | i | i | 29 | 62 | i
CCOC(=O)c1c(S(=O)(=O)NCC(=O)Nc2ccccc2F)c(C)n(C)c1C | i | i | i | 25 | i | i
CCCCC(Sc1nc(N)c(NC(=O)c2ccco2)c(=O)[nH]1)C(=O)O (centres undefined) | i | i | i | 26 | i | i
CN(CC(=O)N1CCc2[nH]c3ccc(F)cc3c2C1)CC1OCCO1 | i | i | i | i | i | nt
O=C(CN1CCCC1)Nc1ccc2c(c1)CCC2 | i | i | i | 28 | i | i
CCc1ccc(OCCOCCN2CCN(C)CC2)cc1 | i | i | i | 32 | i | i
O=C(Nc1nc2ncccn2c1-c1ccc(F)cc1)c1ccc(F)cc1 | nt | i | nt | i | nt | nt
C/C(=N/NS(=O)(=O)c1ccc(Br)cc1)c1c[nH]c2ccccc12 | i | i | i | 25 | i | i
CC1=C(Nc2ccc(C(=O)O)cc2)C(=O)c2ccccc2C1=O | i | i | i | i | i | nt
CC1=NN(c2ccccc2)C(=O)C1C(=O)C(=O)Nc1ccc(F)cc1 (centres undefined) | i | i | i | 32 | i | i
SMILES | PAD4 FP inh | PRMT1 inh | Fh CTSL1 inh | TDP2 absorb | GSTO1 counter | TDP2 inh conf
CC(C)C(=O)N1CCC(Oc2cccnc2)CC1 | nt | i | nt | i | nt | nt
Cc1ccc(C(=O)Nc2nc(C)c(C(=O)N(C)C)s2)o1 | i | i | i | i | i | nt
CC(=O)Nc1cccc(C(C)C2=CCCCC2)c1 (centres undefined) | nt | i | nt | i | nt | nt
CCN1CCN(C2=C(NS(=O)(=O)c3ccc(C)cc3)C(=O)c3ccccc3C2=O)CC1 | i | i | i | 25 | i | i
Cc1ccc(S(=O)(=O)Nc2ccc3c4c(cccc24)CC3)c(C)c1 | i | i | i | i | i | nt
COc1cc(OC)c(OC)cc1CN1CCN(Cc2ccc(SC)cc2)CC1 | i | i | i | 25 | i | i
Cc1ccccc1N1CC(C(=O)Nc2ccc(S(=O)(=O)N3CCCCC3)cc2)CC1=O (centres undefined) | i | i | i | 25 | i | i
